From ChEMBL document CHEMBL1158343, “Synthesis, antimicrobial and antiviral evaluation of substituted imidazole derivatives” (Eur J Med Chem, 2009)
Values after ≈ are worked out from the molar mass of the structure shown.

Columns and labels:
[1] = Cytotoxicity against human HeLa cells assessed as alteration in cell morphology; format: cell-based
Procedure, shortened: (§1)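 Uninfected cell cultures tested in parallel with the CPE-reduction antiviral assay; cells grown to confluency, then serial compound dilutions added and incubated at 37 °C (3 days in the parallel antiviral set-up). Read-out is microscopic examination of morphology; value is the minimum cytotoxic concentration, the lowest causing a microscopically detectable alteration of normal cell morphology.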

[2] = test system: Respiratory syncytial virus; assay: Antiviral activity against RSV infected in human HeLa cells assessed as reduction in virus-induced cytopathogenicity after 3 days; format: functional, organism-based; details: 72 h
Human alphaherpesvirus 2 = assay: Antiviral activity against HSV2 G infected in human HEL cells assessed as reduction in virus-induced cytopathogenicity after 3 days; format: functional, organism-based; details: Human alphaherpesvirus 2, strain G, 72 h
[3] = test system: Vesicular stomatitis virus; assay: Antiviral activity against VSV infected in human HeLa cells assessed as reduction in virus-induced cytopathogenicity after 3 days; format: functional, organism-based; details: 72 h
Coxsackievirus B4 [4] = assay: Antiviral activity against Coxsackievirus B4 infected in human HeLa cells assessed as reduction in virus-induced cytopathogenicity after 3 days; format: functional, organism-based; details: Enterovirus B, 72 h
Punta Toro virus = assay: Antiviral activity against Punta Toro virus infected in african green monkey Vero cells assessed as reduction in virus-induced cytopathogenicity after 3 days; format: functional, organism-based; details: 72 h
[5] = Cytotoxicity against human HEL cells assessed as alteration in cell morphology; format: cell-based; procedure, shortened: as §1
Human alphaherpesvirus 1 [6] = assay: Antiviral activity against HSV1 KOS infected in human HEL cells assessed as reduction in virus-induced cytopathogenicity after 3 days; format: functional, organism-based; details: Human alphaherpesvirus 1, KOS, 72 h
[7] = test system: Vesicular stomatitis virus; assay: Antiviral activity against VSV infected in human HEL cells assessed as reduction in virus-induced cytopathogenicity after 3 days; format: functional, organism-based; details: 72 h
Staphylococcus aureus = assay: Antimicrobial activity against Staphylococcus aureus after 24 hrs by tube dilution method; format: functional
Procedure, shortened: (§2)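 Tube dilution in DMSO (stock 100 mg/ml) with serial dilutions; incubation 37 °C for 48 h for C. albicans (other organisms' times truncated in text). MIC read as lowest concentration inhibiting visible growth. Norfloxacin (bacteria) and fluconazole (fungi) as reference drugs.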

[8] = test system: Mammalian orthoreovirus 1; assay: Antiviral activity against Reovirus 1 infected in african green monkey Vero cells assessed as reduction in virus-induced cytopathogenicity after 3 days; format: functional, organism-based; details: Mammalian orthoreovirus 1, Vero, 72 h
Sindbis virus = assay: Antiviral activity against Sindbis virus infected in african green monkey Vero cells assessed as reduction in virus-induced cytopathogenicity after 3 days; format: functional, organism-based; details: 72 h
Candida albicans = assay: Antimicrobial activity against Candida albicans after 48 hrs by tube dilution method; format: functional; procedure, shortened: as §2
[9] = Cytotoxicity against african green monkey Vero cells assessed as alteration in cell morphology; format: cell-based; details: chlorocebus sabaeus; procedure, shortened: as §1
Human alphaherpesvirus 1 [10] = assay: Antiviral activity against thymidine kinase-deficient acyclovir-resistant HSV1 KOS infected in human HEL cells assessed as reduction in virus-induced cytopathogenicity after 3 days; format: functional, organism-based; details: Human alphaherpesvirus 1, KOS, 72 h
Escherichia coli = assay: Antimicrobial activity against Escherichia coli after 24 hrs by tube dilution method; format: functional; procedure, shortened: as §2
Aspergillus niger = assay: Antimicrobial activity against Aspergillus niger after 7 days by tube dilution method; format: functional; details: 168 h; procedure, shortened: as §2
Bacillus subtilis = assay: Antimicrobial activity against Bacillus subtilis after 24 hrs by tube dilution method; format: functional; procedure, shortened: as §2
Coxsackievirus B4 [11] = assay: Antiviral activity against Coxsackievirus B4 infected in african green monkey Vero cells assessed as reduction in virus-induced cytopathogenicity after 3 days; format: functional, organism-based; details: Enterovirus B, 72 h
Human respirovirus 3 = assay: Antiviral activity against Parainfluenza-3 virus infected in african green monkey Vero cells assessed as reduction in virus-induced cytopathogenicity after 3 days; format: functional, organism-based; details: Human respirovirus 3, Vero, 72 h

Structure (SMILES)	MCC [1] [µg/mL]	EC50 [2] [µg/mL]	EC50 (Human alphaherpesvirus 2) [µg/mL]	EC50 [3] [µg/mL]	EC50 (Coxsackievirus B4 [4]) [µg/mL]	EC50 (Punta Toro virus) [µg/mL]	MCC [5] [µg/mL]	EC50 (Human alphaherpesvirus 1 [6]) [µg/mL]	EC50 [7] [µg/mL]	MBC (Staphylococcus aureus) [µM]	MIC (Staphylococcus aureus) [µM]	EC50 [8] [µg/mL]	EC50 (Sindbis virus) [µg/mL]	MFC (Candida albicans) [µM]	MIC (Candida albicans) [µM]	MCC [9] [µg/mL]	EC50 (Human alphaherpesvirus 1 [10]) [µg/mL]	MBC (Escherichia coli) [µM]	MIC (Escherichia coli) [µM]	MFC (Aspergillus niger) [µM]	also measured
O=C(c1ccccc1Br)n1ccnc1-c1ccccc1Cl	> 100	> 100	> 100	> 100	> 100	> 100	> 100	> 100	> 100	268 (≈ 96.9 µg/mL)	69 (≈ 25 µg/mL)	> 100	> 100	138 (≈ 49.9 µg/mL)	17 (≈ 6.15 µg/mL)	> 100	> 100	268 (≈ 96.9 µg/mL)	69 (≈ 25 µg/mL)	138 (≈ 49.9 µg/mL)	MIC (Aspergillus niger): 8 µM (≈ 2.89 µg/mL); MBC (Bacillus subtilis): 268 µM (≈ 96.9 µg/mL); MIC (Bacillus subtilis): 69 µM (≈ 25 µg/mL); EC50 (Coxsackievirus B4 [11]): > 100 µg/mL; EC50 (Human respirovirus 3): > 100 µg/mL
O=C(c1ccc([N+](=O)[O-])cc1)n1ccnc1-c1cccc(Cl)c1	> 100	> 100	> 100	> 100	> 100	> 100	> 100	> 100	> 100	305 (≈ 100 µg/mL)	38 (≈ 12.5 µg/mL)	> 100	> 100	304 (≈ 99.6 µg/mL)	38 (≈ 12.5 µg/mL)	> 100	> 100	305 (≈ 100 µg/mL)	38 (≈ 12.5 µg/mL)	152 (≈ 49.8 µg/mL)	MIC (Aspergillus niger): 19 µM (≈ 6.23 µg/mL); MBC (Bacillus subtilis): 305 µM (≈ 100 µg/mL); MIC (Bacillus subtilis): 38 µM (≈ 12.5 µg/mL); EC50 (Coxsackievirus B4 [11]): > 100 µg/mL; EC50 (Human respirovirus 3): > 100 µg/mL
O=C(c1ccccc1Br)n1ccnc1-c1cccc([N+](=O)[O-])c1	> 100	> 100	> 100	> 100	> 100	> 100	> 100	> 100	> 100	33 (≈ 12.3 µg/mL)	4 (≈ 1.49 µg/mL)	> 100	> 100	268 (≈ 99.7 µg/mL)	16 (≈ 5.95 µg/mL)	> 100	> 100	16 (≈ 5.95 µg/mL)	2 (≈ 0.744 µg/mL)	67 (≈ 24.9 µg/mL)	MIC (Aspergillus niger): 16 µM (≈ 5.95 µg/mL); MBC (Bacillus subtilis): 268 µM (≈ 99.7 µg/mL); MIC (Bacillus subtilis): 33 µM (≈ 12.3 µg/mL); EC50 (Coxsackievirus B4 [11]): > 100 µg/mL; EC50 (Human respirovirus 3): > 100 µg/mL
COc1ccc(-c2nccn2C(=O)c2ccccc2Br)cc1	> 100	> 100	> 100	> 100	> 100	> 100	> 100	> 100	> 100	134 (≈ 47.9 µg/mL)	16 (≈ 5.72 µg/mL)	> 100	> 100	134 (≈ 47.9 µg/mL)	16 (≈ 5.72 µg/mL)	> 100	> 100	628 (≈ 224 µg/mL)	33 (≈ 11.8 µg/mL)	134 (≈ 47.9 µg/mL)	MIC (Aspergillus niger): 16 µM (≈ 5.72 µg/mL); MBC (Bacillus subtilis): 628 µM (≈ 224 µg/mL); MIC (Bacillus subtilis): 16 µM (≈ 5.72 µg/mL); EC50 (Coxsackievirus B4 [11]): > 100 µg/mL; EC50 (Human respirovirus 3): > 100 µg/mL
O=C(c1ccccc1Br)n1ccnc1-c1ccc(Cl)cc1	> 100	> 100	> 100	> 100	> 100	> 100	> 100	> 100	> 100	17 (≈ 6.15 µg/mL)	2 (≈ 0.723 µg/mL)	> 100	> 100	138 (≈ 49.9 µg/mL)	17 (≈ 6.15 µg/mL)	> 100	> 100	17 (≈ 6.15 µg/mL)	2 (≈ 0.723 µg/mL)	69 (≈ 25 µg/mL)	MIC (Aspergillus niger): 8 µM (≈ 2.89 µg/mL); MBC (Bacillus subtilis): 17 µM (≈ 6.15 µg/mL); MIC (Bacillus subtilis): 2 µM (≈ 0.723 µg/mL); EC50 (Coxsackievirus B4 [11]): > 100 µg/mL; EC50 (Human respirovirus 3): > 100 µg/mL
